Source: PubChem BioAssay
GASC1 inh – inhibitors of GASC-1 (KDM4C) histone demethylase, primary screen, biochemical, single concentration HTS. GST-KDM4C 2-372, H3K9me3 peptide, LANCE TR-FRET. 0.15% of 96,000 active. Lysine-specific demethylase 4C (Homo sapiens), Q9H3R0. inhibition, % at 12.5 µM;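 active = mean replicate inhibition above about 25%, with at least 55% of replicates also reaching it, limit read from the data, passing the limit was not always enough; inconclusive = only one of those two conditions met; inactive = neither condition met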
Target sequence (Q9H3R0 2-372 limits assumed): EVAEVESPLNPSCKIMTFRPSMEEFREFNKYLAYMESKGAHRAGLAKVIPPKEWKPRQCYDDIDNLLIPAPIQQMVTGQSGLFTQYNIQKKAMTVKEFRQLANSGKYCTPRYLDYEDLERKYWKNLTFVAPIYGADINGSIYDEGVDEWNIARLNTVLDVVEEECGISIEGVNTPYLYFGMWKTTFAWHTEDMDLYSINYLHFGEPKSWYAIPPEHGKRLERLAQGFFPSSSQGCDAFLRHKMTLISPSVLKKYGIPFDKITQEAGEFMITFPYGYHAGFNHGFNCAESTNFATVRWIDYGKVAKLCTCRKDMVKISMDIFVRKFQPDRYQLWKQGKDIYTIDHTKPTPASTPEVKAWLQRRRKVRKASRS
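System – N-terminal GST-fused human GASC-1 (KDM4C) fragment, residues 2-372 · Input – enzyme final amount 10 nM · Technique – LANCE TR-FRET, Eu antibody, ULight-streptavidin, EDTA, ex 340 nm, em 618/671 nm · Medium – HEPES buffer, pH 7.5, plus ascorbate · Incubation – enzyme reaction 30 min, then detection 60 min, both room temperature · Reagent – H3K9me3 peptide with Fe(II)/2OG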
T cruzi growth-1 – T. cruzi intracellular proliferation inhibitors, primary screen, cell-based, beta-gal Tulahuen parasites, NIH3T3 host, luminescence | 5.9% of 77,000 active | T. cruzi beta-gal in NIH3T3, GalScreen luminescence, 90 h | AID 624255, 2012 | inhibition, % at 8.34 µM;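 active = mean inhibition above about 93%, with at least 55% of replicates each passing it, limit read from the data, passing the limit was not always enough; inconclusive = only one of those two conditions holds; inactive = neither condition holds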
IDH1 R132H inh – inhibitors of IDH1 R132H reductase, primary screen, biochemical, plate reader, single point. Isocitrate dehydrogenase [NADP] cytoplasmic (Homo sapiens), O75874. diaphorase/resazurin fluorescence, 60 min. 0.18% of 70,000 active. inhibition, % at 10 µM. AID 624101, 2012; in the data active = inhibition above about 34%; inconclusive = no clear call, values can overlap the other calls; inactive = below about 11%;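 note: 0% = DMSO and 100% = no enzyme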
T cruzi growth-2 – T. cruzi intracellular proliferation inhibitors, confirmation, cell-based, NIH3T3 host, beta-gal parasite, luminescence, cherry-pick; shares compounds with T cruzi growth-1; T. cruzi beta-gal in NIH3T3, GalScreen luminescence, 90 h; inhibition, % at 8.35 µM; 72% of 5,600 active; AID 651739, 2012;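 active = mean replicate inhibition above about 95% and at least 55% of replicates individually reaching it, limit read from the data; inconclusive = only one of the two criteria is met; inactive = neither criterion is met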
T cruzi growth-3 – inhibitors of intracellular T. cruzi replication, confirmation, NIH3T3 host cells, beta-gal parasites, cherry-pick, set 2. shares compounds with T cruzi growth-1. T. cruzi beta-gal in NIH3T3, GalScreen luminescence, 90 h. inhibition, % at 2.09 µM. 21% of 5,600 active. AID 651740, 2012;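 active = mean inhibition above about 95%, with at least 55% of replicates also reaching it, limit read from the data; inconclusive = meets just one of the two conditions; inactive = meets neither condition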;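 note: plate controls were neutral control median for no effect and positive control median for full effect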
NIH3T3 tox – cytotoxicity in mouse NIH/3T3 fibroblasts, confirmation, cytotoxicity control for T. cruzi proliferation inhibitor project, cell-based, cherry-pick, single point; shares compounds with T cruzi growth-1; 14% of 5,600 active; cytotoxicity (signal decrease), % at 8.35 µM; AID 651742, 2012; NIH/3T3 viability, CellTiter-Glo ATP luminescence, 90 h;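 active = mean signal decrease across replicates above about 35% based on untreated-well scatter, with enough replicates individually passing, limit read from the data; inconclusive = no rule stated though some were filed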;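 note: 0% = median of neutral control wells and 100% = median of positive control wells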
3T3 cytotox 2 – NIH/3T3 fibroblast cytotoxicity, confirmation, cytotoxicity control, cell-based, cherry-pick, single point, set 2. shares compounds with T cruzi growth-1. inhibition, % at 24.9 µM. NIH/3T3 viability, CellTiter-Glo ATP luminescence, 90 h. 56% of 5,600 active;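 active = mean loss of cell viability signal at or above a set limit, and enough replicates individually reaching it; inconclusive = meets only the mean limit or only the replicate share; inactive = meets neither condition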;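 note: 0% = median of neutral control wells and 100% = median of positive control wells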
Active calls of the source: *; ? = inconclusive; · = no result given. Only a selection was taken, and hits are over-represented in it overall.

SMILES	GASC1 inh	T cruzi growth-1	IDH1 R132H inh	T cruzi growth-2	T cruzi growth-3	NIH3T3 tox	3T3 cytotox 2
COc1ccc(OC)c(C(C)NC(=O)Nc2cccc([N+](=O)[O-])c2)c1 (centres undefined)	·	·	0	·	·	·	·
C[C@@H](NC(=O)[C@H]1[C@H](CO)[C@H]2Cn3c(cccc3=O)[C@@H]1N2C(=O)C1CC1)c1ccccc1	-1	103*	·	30	12	11	3
CCCC#Cc1ccc([C@@H]2[C@H](C#N)N(C(=O)C3CC3)[C@H]2CO)cc1	-1	98*	·	107*	108*	18	7
Cc1noc(C)c1S(=O)(=O)Nc1ccc2c(c1)CC(=O)N([C@H](C)CO)C[C@H](C)[C@H](CN(C)S(=O)(=O)c1ccc(Cl)cc1)O2	-1	12	·	·	·	·	·
O=C(C[C@H]1C[C@@H]2c3cc(NC(=O)NC4CCCC4)ccc3O[C@@H]2[C@@H](CO)O1)NCc1ccc(Cl)cc1	1	?	0	103*	42	22	18
CC(C)CC#Cc1ccc2c(c1)O[C@H](CN(C)C(=O)Nc1ccccc1)[C@H](C)CN([C@H](C)CO)S2(=O)=O	-1	126*	2	100*	107*	-10	106*
COC(=O)c1c(-c2ccccc2)csc1NC(=O)c1cc(-c2cccnc2)nc2ccccc12	·	·	0	·	·	·	·
O=C(C[C@H]1C[C@@H]2c3cc(NC(=O)CC4CC4)ccc3O[C@@H]2[C@H](CO)O1)NCc1ccc(-c2ccccc2)cc1	0	104*	0	112*	56	11	-3
CS(=O)(=O)N(CC(=O)Nc1cccc(F)c1)c1cccc2ccccc12	·	·	0	·	·	·	·
C[C@H](CO)N1C[C@H](C)[C@@H](CN(C)Cc2ccc(-c3ccccc3)cc2)Oc2ccc(NS(C)(=O)=O)cc2CC1=O	2	118*	-4	112*	?	26	105*
O=C(C[C@@H]1CC[C@@H]2[C@H](COC[C@@H](O)CN2Cc2cccc(Cl)c2)O1)NCC1CCCCC1	0	125*	·	?	30	7	3
CCc1c(C)nc(SCC(=O)Nc2ccc(C(=O)OC)cc2)[nH]c1=O	·	·	0	·	·	·	·
CCc1csc(N2[C@H](CO)[C@@H](c3ccc(-c4ccc(F)cc4)cc3)[C@@H]2C#N)n1	0	103*	·	102*	53	18	103*
O=C(NC1CCCC1)N1CCCCN2[C@H](C1)[C@@H](c1ccc(/C=C/c3ccccc3)cc1)[C@@H]2CO	-1	75	·	·	·	·	·
COCC(=O)Nc1ccc2c(c1)OC[C@@H](C)N(Cc1cc(F)ccc1F)C[C@@H](C)[C@H](OC)CN(C)C2=O	0	47	0	·	·	·	·
Cc1ccc(-c2cc(C(=O)Nc3sc(C)c(-c4ccccc4)c3C(N)=O)c3ccccc3n2)o1	·	·	0	·	·	·	·
COc1cccc(NC(=O)CSc2nc(N)c(-c3ccccc3)c(=O)[nH]2)c1	·	·	0	·	·	·	·
O=C(C[C@@H]1C[C@@H]2c3cc(NS(=O)(=O)c4ccc(F)cc4)ccc3O[C@@H]2[C@@H](CO)O1)NCc1ccc(Oc2ccccc2)cc1	0	18	0	·	·	·	·
COc1cc2[nH]c(=S)n(CCc3cnc[nH]3)c(=O)c2cc1OC	·	·	2	·	·	·	·
CC(C)NC(=O)Nc1ccc2c(c1)C(=O)N([C@H](C)CO)C[C@H](C)[C@@H](CN(C)C(=O)Nc1ccc(C(F)(F)F)cc1)OCCCC[C@@H](C)O2	-1	46	·	·	·	·	·
Cc1ccccc1NC(=O)CSc1nnc(C23CC4CC(CC(C4)C2)C3)o1	·	·	0	·	·	·	·
CC(C)CC#Cc1ccc2c(c1)O[C@@H](CN(C)C(=O)NC1CCCC1)[C@@H](C)CN([C@H](C)CO)S2(=O)=O	-2	119*	-2	106*	94	-3	102*
CS(=O)(=O)N(CC(=O)Nc1ccc(F)c(F)c1)c1ccccc1Br	·	·	0	·	·	·	·
COc1cccc(C#Cc2ccc3c(c2)O[C@@H](CN(C)C(=O)c2ccccn2)[C@@H](C)CN([C@H](C)CO)S3(=O)=O)c1	-1	?	·	·	·	·	·
CN(C)CCNc1nc2c(c(=O)n(C)c(=O)n2C)n1Cc1c(F)cccc1Cl	·	·	0	·	·	·	·
SMILES	GASC1 inh	T cruzi growth-1	IDH1 R132H inh	T cruzi growth-2	T cruzi growth-3	NIH3T3 tox	3T3 cytotox 2
Cc1ccc(-n2c(C)nnc2SCC(=O)Nc2c(C)cccc2C)cc1C	·	·	1	·	·	·	·
C[C@H](CO)N1C[C@H](C)[C@H](CN(C)S(=O)(=O)c2cccs2)Oc2ncc(C#Cc3ccc(C(F)(F)F)cc3)cc2C1=O	-3	9	1	·	·	·	·
C[C@@H]1CCCCO[C@H](CN(C)C(=O)NC2CCCCC2)[C@H](C)CN([C@@H](C)CO)C(=O)c2cc(NC(=O)Nc3ccc(C(F)(F)F)cc3)ccc2O1	-3	85	4	·	·	·	·
C[C@H](CO)N1C[C@H](C)[C@@H](CN(C)Cc2ccc(Cl)c(Cl)c2)Oc2c(NC(=O)Nc3ccc4c(c3)OCO4)cccc2C1=O	0	85	7	·	·	·	·
CC(C)(O)C#Cc1ccc([C@H]2[C@@H](CO)N3CCCCN(C(=O)c4ccc(F)cc4)C[C@H]23)cc1	-1	112*	·	48	13	-13	-7
Cn1cnc(CCNC(=O)C[C@@H]2CC[C@H]3[C@@H](COC[C@@H](O)CN3C(=O)Nc3ccc(C(F)(F)F)cc3)O2)c1	1	107*	·	-33	5	6	15
C[C@H]1CN([C@@H](C)CO)C(=O)CCCn2cc(nn2)CO[C@@H]1CN(C)Cc1ccccc1	1	-21	2	·	·	·	·
COc1cc(Cl)c(C)cc1NC(=O)CC1Sc2ccccc2NC1=O (centres undefined)	·	·	0	·	·	·	·
OC[C@H]1[C@H](c2ccc(-c3ccccc3)cc2)[C@H]2CN(CCC(F)(F)F)CCCCN21	1	84	·	·	·	·	·
C[C@H]1CN([C@@H](C)CO)S(=O)(=O)c2ccc(C#CC3CCCC3)cc2O[C@@H]1CN(C)Cc1cccnc1	0	98*	·	101*	111*	-10	105*
C[C@@H]1CN([C@@H](C)CO)C(=O)c2cc(NC(=O)Nc3cccc4ccccc34)ccc2O[C@@H](C)CCCCO[C@@H]1CN(C)Cc1ccc2c(c1)OCO2	-1	102*	-2	110*	75	13	23
CCCC#Cc1ccc2c(c1)O[C@H](CN(C)Cc1cncnc1)[C@H](C)CN([C@H](C)CO)S2(=O)=O	19	38	0	·	·	·	·
C[C@@H]1CN([C@H](C)CO)C(=O)c2cc(NC(=O)Nc3ccc(F)cc3)ccc2O[C@@H](C)CCCCO[C@H]1CN(C)S(=O)(=O)c1ccccc1	-1	?	·	·	·	·	·
C[C@@H]1CCCCO[C@@H](CN(C)C(=O)Nc2ccc3c(c2)OCO3)[C@@H](C)CN([C@H](C)CO)C(=O)c2cc(NS(=O)(=O)c3ccc(Cl)cc3)ccc2O1	-1	14	-1	·	·	·	·
